According to PMC2744899 (Journal of the American Chemical Society, 2009):
Where “and” joins values, the source holds several entries; their conditions need not be identical. Identical values can stand only once.

Legend:
[1] = Photobleaching by direct irradiation; type: physicochemical; conditions: compare Figures 3 and 10, per photons absorbed per dye molecule
[2] = tested on: scFv K7 displayed on the yeast cell-surface; assay: Fluorescence titration of dye into yeast surface-displayed K7; conditions: read-out: Kd Yeast-Displayed K7, 10^7 yeast cells, 1:1 binding model
[3] = Thermal bleaching by singlet oxygen from sodium molybdate and H2O2; type: physicochemical; conditions: for loss of absorbance (bleaching): free dye 1 μM
Procedure, shortened: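 Singlet oxygen was generated thermally from 50 mM Na2MoO4 plus 9.8 mM H2O2 (final) at pH 9.0, with ionic strength matched to standard wash buffer. Reactions used 1 µM dye, free (in H2O or D2O, followed by absorbance) or with 1 µM K7. Spectra were taken before molybdate addition, then every 10 min for 40 min.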

[4] = Photobleaching of DIR/K7 by Xe lamp irradiation and fluoromodule regeneration; type: physicochemical

Row | SMILES | photobleaching efficiency relative to DIR and α-CN-DIR [1] | Kd [2] | bleaching in the presence of K7 ([3]; [Dye] = [K7] = 1 μM, pH 9, 40 min) | loss of absorbance (bleaching) ([3]; no K7, 90% D2O, pH 9, 40 min) | loss of absorbance (bleaching) ([3]; no K7, H2O, pH 9, after 40 min reaction) | loss of DIR fluorescence after irradiation ([4]; 1:1 DIR/K7 at 250 nM, λ > 455 nm, 15 min, H2O) | fluorescence restored after addition of another equivalent of DIR ([4]; after 15 min irradiation, one equivalent (250 nM) fresh DIR added)
1 | CN1C(=Cc2cc[n+](C)c3ccccc23)Sc2ccccc21 [TO, thiazole orange] | > 100 fold | – | – | – | – | – | –
2 | CN1/C(=C/C=C/c2cc[n+](CCCS(=O)(=O)[O-])c3ccccc23)C(C)(C)c2ccccc21 [DIR, dimethylindole red] | – | 13.9 ± 3.2 nM | 20% | 74% | 42% | 55 (±7) % and 55% | 89 % of the original value
